# This is a sample that favours compounds with a hit; in the whole collection about 12% have one here.
# Diaph inh CS = diaphorase inhibitors and chemical oxidizers, primary screen, counter-screen for diaphorase-coupled primary assays, biochemical, uHTS, resorufin fluorescence; diaphorase resazurin-to-resorufin fluorescence, NADH, 16 min; bacterial (C. kluyveri) enzyme, not human; inhibition, % at 20 µM; 190,000 tested, 0.69% active; AID 1217, 2008;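 active = primary screen inhibition at 20 µM above a set limit, cut at about 50% in these data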;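 note: plate controls were DMSO with full reaction for no effect and wells lacking NADH for full effect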
#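 Test system: Clostridium kluyveri diaphorase enzyme / Quantity: diaphorase at 0.14 U/mL in enzyme working solution / Incubation: 16-min room-temperature incubation before reading / Benchmarks: NADH-free wells as positive control, DMSO-only neutral wells / Signal: resorufin fluorescence 544/590 nm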
# Lmaj promast = Leishmania major promastigote growth inhibition, primary screen; inhibition, % at 10 µM; AID 1063, 2008; Leishmania major promastigotes, resazurin fluorescence viability; 200,000 tested, 9% active; in the data active = inhibition above about 50%;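 note: promastigotes grown with compound for 44 hours at 28 °C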
# WT yeast gro inh = growth inhibition of WT strain, primary screen, mitochondrial fusion inhibitor project, WT and mutant strains, chemical genetic; mitochondrial fusion phenotypic screen; inhibition, % at 10 µM; 190,000 tested, 2.1% active; AID 1362, 2008; in the data active = inhibition above about 58%; tested in S. cerevisiae
# ROMK mod = ROMK potassium channel modulators, primary screen, cell-based, thallium flux, MLSMR library | ATP-sensitive inward rectifier potassium channel 1 (Homo sapiens), P48048 | Tet-inducible ROMK, thallium flux fluorescence; actives lie on both sides | B-score at 10 µM | 130,000 tested, 2% active | AID 1918, 2009;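 active = signal ratio slope over the read window, or its plate-corrected B-score, at least 3 SD from the plate mean, either direction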;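 note: B-score of the F/F0 ratio slope over 7 to 12 s after thallium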
# Target sequence (P48048 whole entry, looked up): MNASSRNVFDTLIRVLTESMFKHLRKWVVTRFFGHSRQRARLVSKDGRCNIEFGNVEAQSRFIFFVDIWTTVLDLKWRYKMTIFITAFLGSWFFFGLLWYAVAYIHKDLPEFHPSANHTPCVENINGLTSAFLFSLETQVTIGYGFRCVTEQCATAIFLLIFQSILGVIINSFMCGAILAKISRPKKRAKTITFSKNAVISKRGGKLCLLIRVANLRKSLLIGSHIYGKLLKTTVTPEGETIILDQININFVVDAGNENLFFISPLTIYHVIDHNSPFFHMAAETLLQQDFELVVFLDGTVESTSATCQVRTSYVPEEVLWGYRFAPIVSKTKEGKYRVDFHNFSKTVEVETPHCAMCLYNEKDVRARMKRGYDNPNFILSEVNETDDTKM
# Diaph act CS = compounds boosting diaphorase resazurin reduction – biochemical, uHTS, resorufin fluorescence, counter-screen for diaphorase-coupled primary assays, primary screen. 190,000 tested, 0.005% active. activation factor at 20 µM. Diaphorase/resazurin coupled assay, 16 min; stronger effect = higher value; 1 = vehicle wells, 0 = NADH-free wells. AID 1229, 2008;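 active = diaphorase activity raised at least twofold by the compound at 20 µM; inactive = activation factor below 2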
#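 Material: purified diaphorase enzyme from Clostridium kluyveri / Medium: HEPES pH 7.4 buffer with MgCl2 and Tween 20 / Schedule: enzyme reaction of 16 min at room temperature / Measured by: resorufin fluorescence, excitation 544 nm, emission 590 nm / Evaluation: rise in resorufin formation, marking diaphorase activation or chemical reduction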
# KCC2 mod = KCC2 cotransporter modulators, thallium flux, primary screen, cell-based, HEK293 KCC2, FluoZin-2 fluorescence, MLSMR; KCC2 cells, thallium flux FluoZin-2 fluorescence; B-score of Tl+ flux slope (higher = more flux/activation; lower = inhibition) at 10 µM; 190,000 tested, 2.2% active;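 active = thallium flux slope and its plate-corrected score both differing from the plate sample mean at a set confidence after two filtering rounds, in either direction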;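 note: slope of fluorescence scaled to starting intensity during 10 to 20 s after thallium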
# Active calls of the source: *; i = inactive; · = no result shown.
SMILES,Diaph inh CS,Lmaj promast,WT yeast gro inh,ROMK mod,Diaph act CS,KCC2 mod
CNC(C(=O)c1ccccc1)C(OC)c1cccc([N+](=O)[O-])c1 (stereo unspecified),·,·,·,·,·,0.0065
C[C@@H]1CC2(CCCC[N+]2(C)C)C[C@H]1C,-3,-2,10,1.6,1,1.8
CC(=O)c1c(C)n(C2CCCCC2)c2ccc(O)cc12,50*,8,3,-0.036,0.5,-0.012
N[C@@H](Cc1c[nH]c2ccccc12)c1nnc(SCc2ccc(Cl)cc2)o1,32,0,62*,·,0.7,·
CCC(=NCc1cc(OC)cc(OC)c1)c1c(O)n(C)c(=O)n(C)c1=O,8,0,-5,·,0.9,-1.2
CCOP(=O)(OCC)C(c1ccccc1)N(C)C=O (stereo unspecified),-1,-6,-7,·,1,i
CCOC(=O)c1[nH]ncc1CN1CCCC(C(=O)c2cccc(Cl)c2)C1 (stereo unspecified),·,·,·,·,·,0.32
COc1ccc(C(=O)c2nc3ccccc3n2C(C)C)cc1,10,51*,1,-0.28,0.9,i
O=C(NCc1cccnc1)C(Cl)(Cl)Cl,5,-9,2,-0.021,1,0.69
Cc1cc(C=C2C(=O)N(C)C(=S)N(C)C2=O)c(C)n1-c1ccncc1,·,·,·,·,·,-0.37
Cc1ccc2nc(C)n(-c3ccc(F)cc3)c(=O)c2c1,2,0,3,-0.04,1,0.025
COc1ccc(C(=O)C2CCCN(Cc3cnc(C)s3)C2)c(OC)c1 (stereo unspecified),11,87*,2,1.1,0.9,-0.16
CC(Cc1ccccc1)[n+]1cc(/N=C(\[O-])Nc2ccccc2)on1 (stereo unspecified),11,5,16,0.062,0.9,-0.95
CCOc1cc(/C=C2/C(=O)NC(=O)N(c3ccc(CC)cc3)C2=O)ccc1OC(=O)c1cccs1,8,-5,-8,2.1,0.9,0.5
COc1ccc(C2C(C(=O)N3CCC4(CC3)OCCO4)CC(=O)N2c2ccc(OC)cc2)cc1 (stereo unspecified),16,-6,-2,1.2,0.8,0.74
COc1c(C)cc(C(=O)C2CCCN(C3CCOCC3)C2)cc1C (stereo unspecified),2,97*,-7,0.2,1,-0.22
Cc1cccc(C)c1NC(=O)CN(C)CC(=O)Nc1ccc(C#N)c(Cl)c1,11,0,4,·,0.9,0.46
O=C(c1cc(F)ccc1F)C1CCCN(CCCc2ccccc2)C1 (stereo unspecified),17,82*,13,-0.086,0.8,·
CCOC(=O)c1c(NC(=O)C(c2ccccc2)c2ccccc2)sc2c1C1CCN2CC1,11,100*,0,·,0.9,1.4
CC/C(=N\Nc1ccccc1)c1c(O)n(-c2ccccc2)c(=O)[nH]c1=O,·,·,·,·,·,-0.72
O=C(COc1ccc(Cl)cc1)NC1CN2CCC1CC2 (stereo unspecified),0,99*,-2,·,1,0.7
Cc1cc(Cl)ccc1C(=O)C1CCCN(Cc2ccon2)C1 (stereo unspecified),18,48,8,1.2,0.8,0.011
CCOC(=O)C(O)(c1ccc(N(CC)S(=O)(=O)c2ccccc2)cc1)C(F)(F)F (stereo unspecified),23,100*,-4,-1.3,0.8,0.31
Clc1ccccc1CN1CCN(c2cccc3[nH]ccc23)CC1,·,·,·,0.1,·,·
CC(C(=O)Nc1ccc(Br)cc1C(=O)c1ccccc1)N1CCOCC1 (stereo unspecified),9,99*,-8,·,0.9,0.26
SMILES,Diaph inh CS,Lmaj promast,WT yeast gro inh,ROMK mod,Diaph act CS,KCC2 mod
CC(=O)NNC(=O)CN1C(=O)CN=C(c2ccccc2)c2cc(Br)ccc21,11,13,-5,1.3,0.9,·
CN1CN(c2cccc([N+](=O)[O-])c2)CN=C1N[N+](=O)[O-],-2,-6,-11,-0.018,1,-1.1
COc1ccc(OCC(=O)N2CCN(Cc3ccc4c(c3)OCO4)CC2)cc1,4,64*,-4,-1.4,1,0.083
COc1ccc(N2C(=O)/C(=C/C=C/c3ccccc3[N+](=O)[O-])C(=O)NC2=S)cc1,34,92*,-11,-0.44,0.7,-1.3
Cc1ccc(OCC(=O)N2CCN(Cc3ccc4c(c3)OCO4)CC2)cc1,20,83*,17,-0.99,0.8,0.71
CN1CCN(c2ccc(C(N)=O)cc2N)CC1,0,-5,27,·,1,1.2
COC(=O)C(O)(c1ccc(N(C)C(=O)OC(C)C)cc1)C(F)(F)F (stereo unspecified),8,92*,-13,·,0.9,0.69
CNC(=O)N(C)c1ccc(C(O)(C(=O)OC)C(F)(F)F)cc1 (stereo unspecified),·,·,·,·,·,-0.028
c1ccc(P(c2ccccn2)c2ccccn2)cc1,0,0,2,-0.044,1,1.4
CCOc1ccc(N2C(=O)NC(=O)/C(=C\c3cc(OC)c(OC)cc3[N+](=O)[O-])C2=O)cc1,20,56*,8,·,0.8,0.5
COc1cc(C(=O)Nc2ccc(Br)cc2C(=O)c2ccccc2Cl)cc(OC)c1OC,13,51*,1,·,0.9,-0.49
CN1CCN(c2ccc([N+](=O)[O-])c(N)c2)CC1,10,52*,-16,-0.34,0.9,-0.065
N/C(=N\[N+](=O)[O-])N/N=C/c1ccc(O)cc1,7,-1,-7,·,0.9,·
COc1ccccc1CC1C(=O)C2CCN1CC2 (stereo unspecified),6,2,6,·,0.9,0.047
CCCCn1c(O)c(C(CC)=NCc2cc(OC)cc(OC)c2)c(=O)[nH]c1=O,28,100*,15,·,0.7,-1.1
Clc1ccc(COC(Cn2ccnc2)c2ccc(Cl)cc2Cl)c(Cl)c1 (stereo unspecified),-5,99*,94,·,1,0.34
CCOC(=O)c1c(C)n(Cc2ccccc2)c2ccc(OCC(O)Cn3nc(C)cc3C)cc12 (stereo unspecified),17,18,66*,·,0.8,0.7
Cc1ccn2nc(S(=O)(=O)Nc3c(F)cccc3F)nc2n1,-5,-9,-9,·,1.1,0.11
CNC(C(=O)c1ccccc1)C(OC)c1ccccc1 (stereo unspecified),1,-2,80*,·,1,0.44
O=C(CNC(=O)OCc1ccccc1)NCC(=O)Nc1ccc(Br)cc1C(=O)c1ccccc1,6,70*,-6,·,0.9,-2.5
